{"data": "Measured values collected from several papers", "observed": "thermal stability", "technique": "DSF", "GAK": "Cyclin-G-associated kinase (GAK, Homo sapiens, UniProt O14976)", "DCLK1": "Serine/threonine-protein kinase DCLK1 (DCLK1, Homo sapiens, UniProt O15075)", "SIRT2": "NAD-dependent protein deacetylase sirtuin-2 (SIRT2, Homo sapiens, UniProt Q8IXJ6)", "lecA": "PA-I galactophilic lectin (lecA, Pseudomonas aeruginosa, UniProt Q05097)", "note": "Compare with care: the assays were run in different laboratories."}
{"SMILES": "FC(F)(F)c1ccc2nccc(Nc3ccc(Cl)cc3)c2c1", "target": "GAK", "tested at": "10 µM", "ΔTm [°C]": 4.3}
{"SMILES": "CCC1(CC)NC(=O)c2c(c3ccc(Cl)c(Cl)c3n2C)C1C#N (centres unmarked)", "target": "DCLK1", "tested at": "10 µM", "ΔTm [°C]": 0}
{"SMILES": "COc1ccccc1Nc1ccnc2ccc(C(F)(F)F)cc12", "target": "GAK", "tested at": "10 µM", "ΔTm [°C]": 3}
{"SMILES": "Cc1cc(C)nc(SCC(=O)Nc2ncc(Cc3cccc(OCc4cn(Cc5ccccc5C)nn4)c3)s2)n1", "target": "SIRT2", "tested at": "25 µM", "ΔTm [°C]": 4.26}
{"SMILES": "N#Cc1cccc(O)c1O", "target": "lecA", "tested at": "4 mM", "ΔTm [°C]": 1.8}
{"SMILES": "CCN1CCC2(CC1)NC(=O)c1c(c3ccc(Cl)c(Cl)c3n1C)C2C#N (racemic)", "target": "DCLK1", "tested at": "10 µM", "ΔTm [°C]": 0.1}
{"SMILES": "CC(C)(C)c1ccc(O)c(O)c1", "target": "lecA", "tested at": "4 mM", "ΔTm [°C]": -15.4}
{"SMILES": "Cc1cc(C)nc(SCC(=O)Nc2ncc(Cc3cccc(OCc4cn(Cc5ccc(OCCN6CCOCC6)cc5)nn4)c3)s2)n1", "target": "SIRT2", "tested at": "25 µM", "ΔTm [°C]": 6.63}
{"SMILES": "Fc1cc(Nc2ccnc3ccc(C(F)(F)F)cc23)cc(F)c1F", "target": "GAK", "tested at": "10 µM", "ΔTm [°C]": 3.7}
{"SMILES": "CCCCCCCC(=O)Nc1ncc(Cc2cccc(OCc3cn(CCOC)nn3)c2)s1", "target": "SIRT2", "tested at": "25 µM", "ΔTm [°C]": 4.28}
{"SMILES": "Cn1c2c(Cl)c(Cl)ccc2c2cn[nH]c(=O)c21", "target": "DCLK1", "tested at": "10 µM", "ΔTm [°C]": -0.2}
